Measured values published in article PMC4170804 (Bioorganic & medicinal chemistry, 2013).
Read-outs that look alike come from different tables or passages of the source. One block for each molecule: values may come before it.

Key:
FM3A/0 cells = assay: Antiproliferative assay, murine mammary carcinoma FM3A/0 cells; format: cell-based; details: for IC50: read-out: IC50 ± SD, FM3A/0
CEM/0 cells = assay: Antiproliferative assay, human T-leukemia CEM/0 cells; format: cell-based; details: read-out: IC50 ± SD, CEM/0, 48 h, Coulter counter
HeLa cells [1] = assay: Antiproliferative assay, human cervix carcinoma HeLa cells; format: cell-based; details: read-out: IC50 ± SD, HeLa, 48 h
tubulin = assay: Inhibition of [3H]colchicine binding to tubulin; parameters: species or system bovine; details: for Colchicine binding % ± SD (inhibition of [3H]colchicine binding): tubulin 1 µM, colchicine 5 µM, tested compound 5 µM
[2] = test system: human pancreatic tumor (MIA PaCa-2) cells; details: cited from earlier work
[3] = test system: epithelial carcinoma (A431) cells; details: cited from earlier work
L1210 cells = assay: Antiproliferative assay, murine leukemia L1210 cells; format: cell-based; details: Mus musculus, L1210, 48 h, read-out: IC50 ± SD, L1210
Molt4/C8 cells = assay: Antiproliferative assay, human T-leukemia Molt4/C8 cells; format: cell-based; details: for IC50: Homo sapiens, Molt4/C8, 48 h, read-out: IC50 ± SD, Molt4/C8
Jurkat cells [4] = assay: Antiproliferative assay, T-leukemia Jurkat; format: cell-based; details: Homo sapiens, read-out: IC50 ±SD, Jurkat
Summary of the method: (§1)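 Cells were seeded at 300,000–500,000 cells/mL and mixed 1:1 with serial dilutions of test compound. They were incubated 48 h at 37 °C, and cell number was counted with a Coulter counter.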

Raji cells = assay: Antiproliferative assay, B-cell lymphoma Raji; format: cell-based; details: Homo sapiens, read-out: IC50 ±SD, Raji
Summary of the method: as §1

HOS, OST TK- cells = assay: Antiproliferative assay, osteosarcoma HOS, OST TK-; format: cell-based; details: Homo sapiens, read-out: IC50 ±SD, HOS, OST TK-
Summary of the method: as §1

MCF-7 cells = assay: Antiproliferative assay, mammary carcinoma MCF-7; format: cell-based; details: Homo sapiens, MCF7, read-out: IC50 ±SD, MCF-7
Summary of the method: as §1

PC-3 cells = assay: Antiproliferative assay, prostate PC-3; format: cell-based; details: Homo sapiens, PC-3, read-out: IC50 ±SD, PC-3
Summary of the method: as §1

bovine brain tubulin = assay: Inhibition of tubulin polymerization; format: biochemical; details: greater than that of 1
HeLa cells [5] = assay: Flow cytometric cell cycle analysis, HeLa; format: cell-based, human; details: 24 h
Summary of the method: (§2)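 Exponentially growing cells (5 × 105 for HeLa) were exposed to test compound at 15–250 nM for 24 h. Cells were fixed in ice-cold 70% ethanol, then treated with lysis buffer containing RNase A and 0.1% Triton X-100. After propidium iodide staining, DNA content was analysed by flow cytometry for cell-cycle distribution. Values are mean ± SEM of three independent experiments.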

Jurkat cells [6] = assay: Flow cytometric cell cycle analysis, Jurkat; format: cell-based, human; details: 24 h
Summary of the method: as §2

[7] = test system: cyclin B, p-cdc2 Y15, cdc25C in HeLa cells; assay: Western blot of G2/M regulatory proteins in HeLa cells; format: cell-based, human
Summary of the method: (§3)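 HeLa cells were treated with test compound for 24 or 48 h, washed twice in ice-cold PBS, and lysed on ice for 30 min. Lysis buffer was T-PER with 300 mM NaCl, 1 mM orthovanadate, 2 mM AEBSF and protease inhibitors. Lysates were cleared at 15,000g (4 °C, 10 min). 20 µg protein went to SDS–PAGE, PVDF transfer and overnight blocking. Primary antibodies ran 2 h at room temperature, then HRP secondary and ECL. Membranes were stripped and reprobed for β-actin as loading control.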

HeLa cells [8] = assay: Annexin-V/PI apoptosis assay; format: cell-based, human; details: 24 h, further increased at 48 h even at 15 nM
HeLa cells [9] = assay: Mitochondrial membrane potential; format: cell-based, human; details: 24 or 48 h
HeLa cells [10] = assay: Mitochondrial ROS production; format: cell-based, human; details: 24 or 48 h, versus control cells
[11] = test system: cleaved caspase-3, cleaved caspase-9, PARP, Bcl-2, Mcl-1, XIAP in HeLa cells; assay: Western blot of caspases, PARP, Bcl-2, Mcl-1, XIAP in HeLa cells; format: cell-based, human
Summary of the method: as §3

[12] = test system: panel of human and murine tumor cell lines; assay: Antiproliferative activity, panel of human and murine tumor cell lines; format: cell-based
Summary of the method: as §1

[13] = test system: panel of human cancer cell lines; assay: Antiproliferative activity, panel of additional human cancer cell lines; format: cell-based; details: read-out: IC50 values against additional human cancer cell lines
Summary of the method: as §1

[14] = test system: wide panel of cancer cell lines; assay: Antiproliferative activity, wide panel of cancer cell lines; format: cell-based; details: read-out: IC50 against a wide panel of cancer cell lines
Summary of the method: as §1

[15] = at higher concentrations (range 15 to 250 nM)

Colchicine binding % ± SD (inhibition of [3H]colchicine binding) (tubulin): 52 ± 4%
SMILES: COC(=O)c1cc(CCc2cc(OC)ccc2OC)ccc1O [Compound 1, reference compound]
fold less active in FM3A cells than the other cell lines examined (FM3A/0 cells; FM3A vs other cell lines): about 30 fold
IC50 (FM3A/0 cells; murine mammary carcinoma FM3A/0, 48 h, Coulter counter): 13 ± 0.2 µM
IC50 (CEM/0 cells): 0.44 ± 0.01 µM
IC50 (HeLa cells [1]; human cervix carcinoma HeLa, Coulter counter): 0.41 ± 0.08 µM
antiproliferative activity, MIA PaCa-2 [2]: active at low micromolar concentrations
antiproliferative activity, A431 [3]: active at low micromolar concentrations

IC50 (L1210 cells): 1.8 ± 0.1 µM
IC50 (FM3A/0 cells; Mus musculus, FM3A/0, 48 h): 2.3 ± 0.6 µM
IC50 values in Molt4/C8, in words (Molt4/C8 cells): submicromolar
IC50 (HeLa cells [1]; Homo sapiens, HeLa): 0.77 ± 0.17 µM
Colchicine binding % ± SD (inhibition of [3H]colchicine binding) (tubulin): 52 ± 0.9%
SMILES: COC(=O)c1cc(CCc2cc(OC)ccc2OC)sc1N [Compound 2a, Methyl 2-amino-5-[2-(2,5-dimethoxyphenyl)ethyl]thiophene-3-carboxylate]

IC50 (FM3A/0 cells; Mus musculus, FM3A/0, 48 h): 1.9 ± 0.5 µM
IC50 (Molt4/C8 cells): 1.1 ± 0.1 µM
IC50 (HeLa cells [1]; Homo sapiens, HeLa): 0.31 µM
Colchicine binding % ± SD (inhibition of [3H]colchicine binding) (tubulin): 46 ± 0.9%
SMILES: CCOC(=O)c1cc(CCc2cc(OC)ccc2OC)sc1N [Compound 2b, Ethyl 2-amino-5-[2-(2,5-dimethoxyphenyl)ethyl]thiophene-3-carboxylate]

IC50 (FM3A/0 cells; Mus musculus, FM3A/0, 48 h): 0.056 ± 0.004 µM
IC50 (Jurkat cells [4]): 0.012 ± 0.008 µM
IC50 (Raji cells): 0.064 ± 0.025 µM
IC50 (HOS, OST TK- cells): 0.024 ± 0.013 µM
IC50 (MCF-7 cells): 0.025 ± 0.001 µM
IC50 (PC-3 cells): 0.025 ± 0.013 µM
inhibition of colchicine binding relative to 1 (tubulin; more active than 1): 1.5 fold
Colchicine binding % ± SD (inhibition of [3H]colchicine binding) (tubulin): 84 ± 5%
IC50 ([12]; read-out: IC50 values against panel of human and murine tumor cell lines): 0.035 to 0.13 µM
IC50 [13]: 0.012 to 0.086 µM
IC50 [14]: 0.017 to 0.13 µM
SMILES: COc1ccc(OC)c(CCc2cc(C#N)c(N)s2)c1 [Compound 2c, 2-Amino-5-[2-(2,5-dimethoxyphenyl)ethyl]thiophene-3-carbonitrile]
tubulin assembly inhibitory activity relative to 1 (bovine brain tubulin): 3 fold
lowest concentration with a rise in G2/M cells (HeLa cells [5]): 30 nM
cells arrested in G2/M (HeLa cells [5]; [15]): more than 80%
lowest concentration with a rise in G2/M cells (Jurkat cells [6]): 30 nM
cells arrested in G2/M (Jurkat cells [6]; [15]): more than 80%
cyclin B1 expression ([7]; 50 and 100 nM, 24 and 48 h): marked increase in cyclin B1 expression
cdc25C phosphorylation state / expression ([7]; 50 and 100 nM, 24 h and 48 h): slower migrating forms of phosphatase cdc25C appeared at 24 h
phosphorylation of cdc2 (Tyr15) ([7]; after 24 h): dramatic de-phosphorylation of cdc2 (Tyr15)
annexin-V positive cells (apoptosis) (HeLa cells [8]): accumulation of annexin-V positive cells in a concentration-dependent manner
cells with depolarized mitochondria (Δψmt, JC-1) (HeLa cells [9]): time and concentration-dependent increase in the proportion of cells with depolarized mitochondria
ROS production (HE, H2-DCFDA) (HeLa cells [10]): induced the production of significant amounts of ROS
caspase-9 activation ([11]; 50 and 100 nM, 24 h): early activation of caspase-9 at 24 h
caspase-3 and PARP activation ([11]; 50 and 100 nM, 48 h): activation of caspase-3 and of the caspase-3 substrate PARP
expression of anti-apoptotic proteins Bcl-2 and Mcl-1 ([11]; both concentrations used (50 and 100 nM)): remarkably reduced after a 24 h and disappeared after a 48 h treatment
expression of XIAP ([11]; concomitant with caspase activation): strongly reduced
enhancement of antiproliferative activity with respect to 1 ([12]; in four cell lines): 3–230 fold

IC50 (L1210 cells): 46 ± 3.2 µM
IC50 (FM3A/0 cells; Mus musculus, FM3A/0, 48 h): 44 ± 8.1 µM
IC50 (Molt4/C8 cells): 47 ± 16 µM
IC50 (HeLa cells [1]; Homo sapiens, HeLa): 35 ± 7.1 µM
SMILES: COC(=O)c1c(N)sc(CCc2cc(OC)ccc2OC)c1C [Compound 2d, Methyl 2-amino-5-[2-(2,5-dimethoxyphenyl)ethyl]-4-methylthiophene-3-carboxylate]

IC50 (L1210 cells): 34 ± 3.2 µM
IC50 (FM3A/0 cells; Mus musculus, FM3A/0, 48 h): 33 ± 9.1 µM
IC50 (Molt4/C8 cells): 24 ± 2.2 µM
SMILES: CCOC(=O)c1c(N)sc(CCc2cc(OC)ccc2OC)c1C(=O)OCC [Compound 2e, Diethyl 2-amino-5-[2-(2,5-dimethoxyphenyl)ethyl]thiophene-3,4-dicarboxylate]

IC50 (L1210 cells): 17 ± 5.3 µM
IC50 (FM3A/0 cells; Mus musculus, FM3A/0, 48 h): 34 ± 5.6 µM
IC50 (HeLa cells [1]; Homo sapiens, HeLa): 15 ± 1.3 µM
SMILES: COC(=O)c1cc(CCc2ccccc2OC)sc1N [Compound 2f, Methyl 2-amino-5-[2-(2-methoxyphenyl)ethyl]thiophene-3-carboxylate]

IC50 (FM3A/0 cells; Mus musculus, FM3A/0, 48 h): 45 ± 16 µM
SMILES: COC(=O)c1cc(CCc2ccc(OC)cc2C)sc1N [Compound 2h, Methyl 2-amino-5-[2-(4-methoxy-2-methylphenyl)ethyl]thiophene-3-carboxylate]

IC50 (FM3A/0 cells; Mus musculus, FM3A/0, 48 h): 53 ± 7.2 µM
IC50 (Molt4/C8 cells): 6.9 ± 0.8 µM
IC50 (HeLa cells [1]; Homo sapiens, HeLa): 45 ± 6.2 µM
SMILES: CCOC(=O)c1cc(CCc2ccccc2OC)sc1N [Compound 2i, Ethyl 2-amino-5-[2-(2-methoxyphenyl)ethyl]thiophene-3-carboxylate]

IC50 (L1210 cells): 20 ± 10 µM
IC50 (FM3A/0 cells; Mus musculus, FM3A/0, 48 h): 48 ± 5.2 µM
IC50 (Molt4/C8 cells): 0.34 ± 0.5 µM
IC50 values in Molt4/C8, in words (Molt4/C8 cells): submicromolar
IC50 (HeLa cells [1]; Homo sapiens, HeLa): 39 ± 0.2 µM
SMILES: CCOC(=O)c1cc(CCc2ccc(OC)cc2)sc1N [Compound 2j, Ethyl 2-amino-5-[2-(4-methoxyphenyl)ethyl]thiophene-3-carboxylate]

IC50 (FM3A/0 cells; Mus musculus, FM3A/0, 48 h): 22 ± 3.1 µM
IC50 (Molt4/C8 cells): 2 ± 0.2 µM
IC50 (HeLa cells [1]; Homo sapiens, HeLa): 7.8 ± 2.1 µM
SMILES: COc1ccccc1CCc1cc(C#N)c(N)s1 [Compound 2k, 2-Amino-5-[2-(2-methoxyphenyl)ethyl]thiophene-3-carbonitrile]

IC50 (FM3A/0 cells; Mus musculus, FM3A/0, 48 h): 31 ± 27 µM
IC50 (HeLa cells [1]; Homo sapiens, HeLa): 19 ± 13 µM
SMILES: COc1ccc(CCc2cc(C#N)c(N)s2)cc1 [Compound 2l, 2-Amino-5-[2-(4-methoxyphenyl)ethyl]thiophene-3-carbonitrile]

IC50 (FM3A/0 cells; Mus musculus, FM3A/0, 48 h): 62 ± 3.2 µM
IC50 (HeLa cells [1]; Homo sapiens, HeLa): 35 ± 3.1 µM
SMILES: N#Cc1cc(CCc2ccccc2)sc1N [Compound 2m, 2-Amino-5-phenylethylthiophene-3-carbonitrile]

IC50 (L1210 cells): 50 ± 5.2 µM
IC50 (FM3A/0 cells; Mus musculus, FM3A/0, 48 h): 52 ± 1 µM
IC50 (HeLa cells [1]; Homo sapiens, HeLa): 37 ± 6.1 µM
SMILES: COC(=O)c1cc(-c2cc(OC)ccc2OC)sc1N [Compound 2n, Methyl 2-amino-5-(2,5-dimethoxyphenyl)thiophene-3-carboxylate]

IC50 (L1210 cells): 76 ± 3.2 µM
IC50 (HeLa cells [1]; Homo sapiens, HeLa): 71 ± 20 µM
SMILES: COc1ccc(OC)c(-c2cc(C#N)c(N)s2)c1 [Compound 2o, 2-Amino-5-(2,5-dimethoxyphenyl)thiophene-3-carbonitrile]
